Data set [1] addresses Kallikrein-7 (Homo sapiens) (UniProt P49862). The experiment in a line: Inhibition of N-terminal SUMO and His6-tagged human KLK7 assessed as reduction in vaspin-N-terminal cleavage using compound pre-treated KLK7 incubated for 60 mins by Coomassie-staining based SDS-PAGE method. The gist of the method:
(§1)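 KLK7 was pre-treated with 1 mM compound (10 % DMSO, 37 °C, 30 min) and concentrated on a 5 kDa spin column. It was then mixed with vaspin at a 3:1 molar ratio (3.15 μM KLK7, 1.05 μM vaspin) in 50 mM Tris, 150 mM NaCl, pH 8.0 (elsewhere stated as pH 7.5) at room temperature for up to 60 min. Time-point samples were boiled 5 min in reducing SDS buffer, run on 12 % gels and Coomassie-stained.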

The target is the same in data set [2]. The experiment in a line: Inhibition of N-terminal SUMO and His6-tagged human KLK7 assessed as protease activity by measuring fluorogenic peptide substrate NFF-3 cleavage (reference value: >400 pmol/(min.ug).
Data set [3] has the same target. The experiment in a line: Inhibition of N-terminal SUMO and His6-tagged human KLK7 expressed in Escherichia coli Rosetta (DE3) pLysS assessed as reduction in covalent KLK7-vaspin complex formation using compound pre-treated KLK7 incubated for 60 mins by Coomassie-staining based SDS-PAGE method. Summed up:
as §1

Data set [4] can be described thus: Stability in 100% DMSO at -20 degC for several months by ESI-MS and 1H NMR spectroscopy. The class given is physicochemical.
The target in data set [5] is Kallikrein-7 (Homo sapiens) (UniProt P49862). The experiment in a line: Covalent binding affinity to of N-terminal SUMO and His6-tagged human KLK7 expressed in Escherichia coli Rosetta (DE3) pLysS assessed as compound binding to His57 of catalytic triad by mass spectrometry.

Active and inactive are the calls of the source. The calls are words filed in the database; no cut-off is given here.

Sequence of Kallikrein-7 (Homo sapiens) (P49862 30-253 limits assumed): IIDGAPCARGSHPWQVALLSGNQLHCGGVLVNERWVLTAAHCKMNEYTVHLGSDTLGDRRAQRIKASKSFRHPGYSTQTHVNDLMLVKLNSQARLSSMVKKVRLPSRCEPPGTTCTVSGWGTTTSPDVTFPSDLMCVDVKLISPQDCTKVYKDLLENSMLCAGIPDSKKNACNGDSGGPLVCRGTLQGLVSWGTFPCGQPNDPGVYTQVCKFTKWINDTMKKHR

In the case of `O=C(Oc1cccc(Cl)c1)c1cc2cc(CCl)ccc2oc1=O`, in data set [1], the inhibition entry is “inactive”. Moreover, the Activity in data set [2] was less than 0.1 pmol/min/µg. Moreover, the inhibition entry in data set [3] is “Active”.
For `O=C(Oc1cccc(I)c1)c1cc2cc(CCl)ccc2oc1=O` the same measures were “inactive”, less than 0.1 pmol/min/µg and “Active”.
Regarding `O=C(Oc1cccc(Br)c1)c1cc2cc(CCl)ccc2oc1=O`, in data set [4], the Stability entry was “Stable”. In addition, the inhibition entry in data set [1] was “inactive”. In data set [2], the Activity was less than 0.1 pmol/min/µg. For the same compound, the outcome in data set [5] was Active. Also, the inhibition entry in data set [3] is “Active”.

These data come from ChEMBL document CHEMBL4602722, “Structural Studies on the Inhibitory Binding Mode of Aromatic Coumarinic Esters to Human Kallikrein-Related Peptidase 7” (J Med Chem, 2020).
